In PubChem BioAssay AID617 (SRMLSC, 2007):

Test system: E. coli BW25113 ΔtolC growth inhibition, OD615
Experiment: growth inhibitors of E. coli tolC mutant, dose response, strain BW25113 ΔtolC::kan (AID 617)
Outline: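 System: E. coli BW25113 ΔtolC::kan bacteria. Amount: 1:1000 diluted subculture inoculum. Medium: LB broth supplemented with kanamycin at 50 µg/mL. Compound dosing: serial dilution series of compound. Schedule: 20 h exposure at 37 °C. Detection: OD615. Measure: IC50 of bacterial growth inhibition. Benchmarks: chloramphenicol control, 30 µM final.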

Structure (SMILES)	IC50
O=C(CCC1CCCC1)c1c(O)c2ccccc2oc1=O	0.96 µM
COc1ccccc1C1CC(c2ccc(Cl)cc2)Nc2ncnn21 (stereo unspecified)	15.1 µM
O=C(NC1CCCCCCC1)c1ccccc1O	9.01 µM
CCCCN1C(=O)C2ON(c3ccccc3C)C(c3ccco3)C2C1=O (stereo unspecified)	14.4 µM
CN(C)c1ccc(C2C=C(c3ccc(Cl)cc3OC(F)F)Nc3ncnn32)cc1 (stereo unspecified)	1.95 µM
CCOc1ccccc1C(=O)NC(C(=O)OCC(=O)Nc1nnc(-c2ccccc2)o1)C(C)C (stereo unspecified)	7.68 µM
c1ccc(-c2ccccc2-c2nc(-c3cccnc3)no2)cc1	13.9 µM
Cc1cc(NC(=O)C2CCCCC2)nc2c1c(=O)oc1ccccc12	11.5 µM
Cn1c(-c2ccccc2)cc2c3no[n+]([O-])c3ccc21	5.09 µM
Clc1ccccc1OCc1nnc(-c2ccccc2Br)o1	12.4 µM
N#Cc1nc(Cc2ccccc2)oc1NCCc1ccccc1	8.5 µM
Cc1ccc(C(C(=O)NC2CCCC2)N(Cc2cccs2)C(=O)CNC(=O)c2cccs2)o1 (stereo unspecified)	22.3 µM
CCCn1c(=O)c(C(=O)Nc2nnc(C)s2)c(O)c2ccccc21	12 µM
O=C1NC(Nc2nc3ccccc3s2)(C(F)(F)F)C(=O)N1C1CCCCC1 (stereo unspecified)	5.74 µM
Cc1cccc(Nc2nc(-c3ccccn3)cs2)n1	0.68 µM
CC1CN(S(=O)(=O)c2ccc(C(=O)Nc3nnc(-c4ccc5c(c4)CCCC5)o3)cc2)CC(C)O1 (stereo unspecified)	0.77 µM
CC(C)C[C@H](NC(=O)OC(C)(C)C)c1nnc(SCc2cccc(F)c2)o1	11.9 µM
Cn1c(=O)c2c(nc(N3CCCCCC3)n2Cc2cccc3ccccc23)n(C)c1=O	7.33 µM
CCSC1=C(C#N)C(c2ccc(Cl)cc2)C2=C(CCCC2=O)N1 (stereo unspecified)	8.21 µM
Cc1ccc(O)c(C(=O)CC(=O)c2cccc(F)c2)c1	11.6 µM
O=C(NC1CCCC1)c1sc(=S)n2c1[nH]c(=O)c1ccccc12	0.56 µM

Structure (SMILES)	IC50
CCCCCOC(=O)c1ccc(NC(=O)c2ccco2)cc1	6.52 µM
CC(OC(=O)c1ccccc1NCc1ccco1)C(=O)Nc1ncc(Cl)cc1Cl (stereo unspecified)	39.1 µM
O=C(Nc1cccc(C(F)(F)F)c1)N1CCC(c2nc(-c3ccc(F)cc3)no2)CC1	3.75 µM
CCn1cc(C(=O)NCc2ccc3c(c2)OCO3)c(=O)c2cc(F)c(N3CCN(C)CC3)cc21	2.8 µM
Cc1ccc(S(=O)(=O)N(Cc2ccccc2)Cc2ccco2)cc1	10.8 µM
O=C(c1cc2ccccc2o1)N1CCN(c2ccccc2Cl)CC1	9.9 µM
Cc1c(C(=O)N2CCCCC2)oc2ccc(S(=O)(=O)N3CC(C)CC(C)C3)cc12 (stereo unspecified)	9.13 µM
N#Cc1cn(CCOc2ccccc2F)c2ccccc12	16.1 µM
Cc1cc(C)cc(Nc2cc(=O)n(C3CCCCC3)c(=O)[nH]2)c1	2.8 µM
CCC(C)(C)n1nnnc1C(c1cc2ccc(OC)cc2[nH]c1=O)N1CCc2ccccc2C1 (stereo unspecified)	17.1 µM
CCOC(=O)N1CCc2c(sc(NC(=O)c3ccc(Cl)s3)c2C(N)=O)C1	5.13 µM
CC1CCN(c2oc(-c3ccccc3F)nc2C#N)CC1	19.2 µM
CCN(CC)c1ccc(C(=O)Nc2cccc(F)c2)cc1	8.06 µM
O=C(CCn1c(=O)oc2ccccc21)N1CCN(C(c2ccccc2)c2ccccc2)CC1	29 µM
CCCc1nc2ccccc2c(=O)n1NC(=O)c1c(O)c2ccccc2[nH]c1=O	5.73 µM
Cc1onc(-c2c(F)cccc2Cl)c1C(=O)Nc1nc2c(s1)CCCC2	19.4 µM
Cc1ccc(-c2noc(CSc3nnnn3C3CCCCC3)n2)cc1	12.9 µM
N#C/C(=C\c1ccco1)Sc1nc2ccccc2s1	8.6 µM
CCCOc1ccc2oc(=O)c3c(c2c1)CCCN3C(=O)CN1CCc2ccccc2C1	14.1 µM
COc1ccccc1-c1cc(C(=O)NCc2ccc(F)cc2)no1	9.85 µM
COc1cccc(-c2cc(C(=O)N3CCc4ccccc4C3)no2)c1	8.69 µM

Structure (SMILES)	IC50
O=C(c1cccc(F)c1)N1CCN(C(=O)c2cc(-c3ccc(Cl)cc3Cl)on2)CC1	9.75 µM
Cc1nn(-c2ccccc2)c(Cl)c1C(=O)Nc1nnc(C2CCCC2)s1	8.48 µM
C=CCn1cc(C(=O)NCc2ccco2)c(=O)c2cc(S(=O)(=O)N3CCCCCC3)ccc21	16.1 µM
Cc1cc(Cl)cc(C)c1OCCCCn1ccnc1	15 µM
OC1(c2cccc(C(F)(F)F)c2)CCN(c2ncnc3c2[nH]c2ccc(F)cc23)CC1	1.58 µM
Cc1ccc(Cl)cc1N1CCN(C(=O)COc2ccc(S(=O)(=O)NC(C)C)cc2)CC1	10.6 µM
Cc1ccc(S(=O)(=O)Cn2nnnc2CN2CCCC3(CCCCC3)C2)cc1	11.3 µM
CCOC(=O)c1c(NC(=O)CSc2nnc(C)c(=O)[nH]2)sc2c1CCC2	10.6 µM
CSc1ccc(S(=O)(=O)Nc2ccc(N3CCOCC3)c(Cl)c2)cc1	6.56 µM
CCOC(=O)c1cnc(-n2nc(C)cc2C)nc1NCc1ccccc1	0.68 µM
Cc1onc(-c2ccccc2Cl)c1C(=O)Nc1sc2c(c1C#N)CCC2	7.5 µM
N#CC1=C(SCC(=O)NC23CC4CC(CC(C4)C2)C3)NC(=O)C(C#N)C12CCCCC2 (stereo unspecified)	4.11 µM
COC(=O)c1ccc(OC)c(CSc2nnc(COc3ccccc3)o2)c1	23.1 µM
CO[C@@]1(NC(=O)Cc2cccs2)C(=O)N2C(C(=O)O)=C(COC(N)=O)CS[C@@H]21	2 µM
c1ccc(Cn2nnc3c(N4CCN(Cc5ccc6c(c5)OCO6)CC4)ncnc32)cc1	22.6 µM
COc1ccccc1C(=O)Nc1nnc(-c2ccc3c(c2)CCCC3)o1	6.32 µM
CC1CCCc2sc3nc(NCc4ccco4)n4ncnc4c3c21 (stereo unspecified)	11.6 µM
COc1ccc(C/C(O)=C(\C#N)c2nc3ccccc3s2)cc1	5.12 µM
Cc1cccc(Cn2c(=O)c3c(nc4n3CCCN4Cc3ccccc3)n(C)c2=O)c1	20 µM
COc1cc(/C=C(/C#N)c2ccc(F)cc2)ccc1OCc1ccc(C(=O)O)o1	4.94 µM
CCC1(C)Cc2ccccc2-c2nc3n(c(=O)c21)CCCCC3 (stereo unspecified)	15.8 µM

Structure (SMILES)	IC50
O=c1cc(O)c2c(=O)n3c4c(cccc4c2o1)CCC3	2.82 µM
O=C(COc1ccc(Cl)cc1)Nc1nnc(-c2ccc3c(c2)CCCC3)o1	0.25 µM
COC(=O)c1ccc(CSc2nc3ccccc3o2)cc1	20.2 µM
Cc1ccc(-c2nnc(SCC(=O)N3CC(C)CC(C)C3)o2)cc1C (stereo unspecified)	12.9 µM
c1ccc(CSc2nnc(-c3cccs3)n2Cc2ccco2)cc1	13.2 µM
Fc1ccc(-c2cc(C(F)(F)F)nc(NCC3CCCO3)n2)cc1 (stereo unspecified)	20.7 µM
Cc1ccc(C(=O)Nc2nc(COc3ccccc3)cs2)s1	101 µM
CCOC(=O)N1CCN(c2nc(N(c3ccccc3)c3ccccc3)nc(-n3ccnc3)n2)CC1	20.3 µM
CCOC(=O)c1c(-c2ccccc2)oc2ccc(OC(=O)N(C)C)cc12	9.1 µM
Brc1ccc(-c2nc(-c3ccccc3)no2)o1	30.1 µM
Cc1cc(C)n(-c2nc(NC(C)C)nc(NC(C)C)n2)n1	2.96 µM
O=C1c2ccccc2C(O)(Cc2ccccc2)N1C1CCCCC1 (stereo unspecified)	11.5 µM
CCOc1cc(S(=O)(=O)n2cc(-c3ccc(F)cc3)c(N)n2)cc(OCC)c1OCC	21 µM
CC(C)(C)NC(=O)C(c1ccco1)N(C(=O)Cn1nnc(-c2ccc(F)cc2)n1)c1cccc(F)c1 (stereo unspecified)	20.9 µM
N#Cc1c(NC(NC(=O)c2ccco2)C(=O)c2ccccc2)sc2c1CCCC2 (stereo unspecified)	13.5 µM
O=C(Nc1nnc(-c2cccs2)o1)c1cccc(Oc2ccccc2)c1	0.17 µM
CCn1cc(C(=O)NC2CCCCC2C)c(=O)c2ccc(C)nc21 (stereo unspecified)	5.31 µM
CCCOc1nc2c(c(=O)n(C)c(=O)n2C)n1Cc1cccc2ccccc12	28.2 µM
